Reference: ChEMBL document CHEMBL1687758, “Azithromycin alters macrophage phenotype and pulmonary compartmentalization during lung infection with Pseudomonas” (2010)
Active and inactive are the calls of the source. The calls are words filed in the database; no cut-off is given here.

Experiments:
[1] = test system: Mus musculus; test: Immunomodulatory activity in Pseudomonas aeruginosa M57-15 infected C57BL/6 mouse lung assessed as decrease of TNFalpha production in CD11b+ cells in lung digest at 0.16 g/kg, po measured after 7 days by flow cytometry; assay type: functional, organism-based
Procedure, shortened: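 Lung digest cells (2 × 106) were stimulated for 4 h with 50 ng/ml PMA and 500 ng/ml ionomycin plus 10 μg/ml brefeldin A. They were surface-stained for CD11b/CD11c, fixed in 4% formalin, permeabilized with 0.05% saponin, Fc-blocked, and stained for intracellular TNF-α and IL-10 for flow cytometry. Mice were dosed at 0.16 g/kg by daily oral gavage from 4 days before infection.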

[2] = test system: Mus musculus; test: Immunomodulatory activity in Pseudomonas aeruginosa M57-15 infected C57BL/6 mouse lung assessed as increase of MHC2 expression in CD11b+ Gr1+ cells in lung digest at 0.16 g/kg, po measured after 7 days by flow cytometry; assay type: functional, organism-based
Procedure, shortened: (§1)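 Oral gavage of 0.16 g/kg daily (2% methylcellulose vehicle) began 4 days before intratracheal bead infection (1 × 105 to 2 × 10^5 CFU). On days 3, 7 and 14, cells were taken from lavage (0.3 mM EDTA buffer) and from collagenase/DNase lung digest (1 h, 37°C). Cells were stained for CD11b, CD11c, Gr-1, CD4, CD80, MHC-II and MR, with more than 50,000 events acquired. Counts were gated percent × manual cell count.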

[3] = test system: Mus musculus; test: Immunomodulatory activity in Pseudomonas aeruginosa M57-15 infected C57BL/6 mouse lung assessed as increase of CD80 expression in CD11b+ Gr1+ cells in lung digest at 0.16 g/kg, po measured after 7 days by flow cytometry; assay type: functional, organism-based; procedure, shortened: as §1
[4] = test system: Pseudomonas aeruginosa; test: Antibacterial activity against Pseudomonas aeruginosa M57-15 infected in C57BL/6 mouse assessed as effect on host weight loss at 0.16 g/kg, po measured up to 14 days; assay type: functional, organism-based
Procedure, shortened: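 Dosing was 0.16 g/kg daily by oral gavage in 2% methylcellulose, or vehicle, from 4 days before intratracheal bead infection (1 × 105 to 2 × 10^5 CFU). Body weight was followed over the study and compared with a sham-infected group. Groups had 3 to 6 mice, and each experiment was repeated at least three times.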

[5] = test system: Pseudomonas aeruginosa; test: Antibacterial activity against Pseudomonas aeruginosa M57-15 infected in C57BL/6 mouse assessed as increase of host survival time at 0.16 g/kg, po measured up to 14 days; assay type: functional, organism-based
Procedure, shortened: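 For survival, mice received 1.3 × 10^6 CFU (1× LD50) intratracheally in agarose beads under isoflurane. Daily oral gavage of 0.16 g/kg in 2% methylcellulose, or vehicle, began 4 days before infection. Survival curves were compared by log-rank.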

[6] = test system: Pseudomonas aeruginosa; test: Antibacterial activity against Pseudomonas aeruginosa M57-15 infected in C57BL/6 mouse assessed as effect on bacterial burden at 0.16 g/kg, po measured up to 14 days; assay type: functional, organism-based
Procedure, shortened: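 Mice got 0.16 g/kg in 2% methylcellulose by daily oral gavage, starting 4 days before infection, or vehicle. Infection was intratracheal with bead-embedded bacteria, 1 × 105 to 2 × 10^5 CFU (about LD10). On days 0, 3, 7 and 14, aliquots of lung lavage and digest were plated on Pseudomonas selection agar and CFU counted manually after overnight growth.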

[7] = test system: Mus musculus; test: Immunomodulatory activity in Pseudomonas aeruginosa M57-15 infected C57BL/6 mouse lung assessed as increase of total cells in lung digest at 0.16 g/kg, po measured after 14 days by flow cytometry; assay type: functional, organism-based; procedure, shortened: as §1
[8] = test system: Mus musculus; test: Immunomodulatory activity in Pseudomonas aeruginosa M57-15 infected C57BL/6 mouse lung assessed as effect on CD11b+ cells infiltration in lung lavage fluid at 0.16 g/kg, po measured after 7 days by flow cytometry; assay type: functional, organism-based; procedure, shortened: as §1
[9] = test system: Mus musculus; test: Immunomodulatory activity in Pseudomonas aeruginosa M57-15 infected C57BL/6 mouse lung assessed as reduction of CD11b- and Gr-1+ cells infiltration in lung lavage fluid at 0.16 g/kg, po measured after 7 days by flow cytometry; assay type: functional, organism-based; details: in the assay text read “lung digest” for “lung lavage fluid”; procedure, shortened: as §1
[10] = test system: Mus musculus; test: Immunomodulatory activity in Pseudomonas aeruginosa M57-15 infected C57BL/6 mouse lung assessed as increase of CD4+ T cell in lung lavage fluid at 0.16 g/kg, po measured after 7 to 14 days by flow cytometry; assay type: functional, organism-based; procedure, shortened: as §1
[11] = test system: Mus musculus; test: Immunomodulatory activity in Pseudomonas aeruginosa M57-15 infected C57BL/6 mouse lung assessed as increase of CD4+ T cell in alveolar space at 0.16 g/kg, po measured after 7 days by flow cytometry; assay type: functional, organism-based; procedure, shortened: as §1
[12] = test system: Mus musculus; test: Immunomodulatory activity in Pseudomonas aeruginosa M57-15 infected C57BL/6 mouse lung assessed as CD11b+c- cell expression level in lung digest at 0.16 g/kg, po measured after 3 days by flow cytometry (reference value: 25.42 +/- 10.57 %); assay type: functional; procedure, shortened: as §1
[13] = test system: Mus musculus; test: Immunomodulatory activity in Pseudomonas aeruginosa M57-15 infected C57BL/6 mouse lung assessed as CD11b+c- cell expression level in lung digest at 0.16 g/kg, po measured after 7 days by flow cytometry (reference value: 17.07 +/- 4.84 %); assay type: functional; procedure, shortened: as §1
[14] = test system: Mus musculus; test: Immunomodulatory activity in Pseudomonas aeruginosa M57-15 infected C57BL/6 mouse lung assessed as CD11b+c- cell expression level in lung digest at 0.16 g/kg, po measured after 14 days by flow cytometry (reference value: 21.97 +/- 3.51 %); assay type: functional; procedure, shortened: as §1
[15] = test system: Mus musculus; test: Immunomodulatory activity in Pseudomonas aeruginosa M57-15 infected C57BL/6 mouse lung assessed as CD11b+c+ cell expression level in lung digest at 0.16 g/kg, po measured after 3 days by flow cytometry (reference value: 8.63 +/- 0.53 %); assay type: functional; procedure, shortened: as §1
[16] = test system: Mus musculus; test: Immunomodulatory activity in Pseudomonas aeruginosa M57-15 infected C57BL/6 mouse lung assessed as CD11b+c+ cell expression level in lung digest at 0.16 g/kg, po measured after 7 days by flow cytometry (reference value: 5.16 +/- 1.09 %); assay type: functional; procedure, shortened: as §1
[17] = test system: Mus musculus; test: Immunomodulatory activity in Pseudomonas aeruginosa M57-15 infected C57BL/6 mouse lung assessed as CD11b+c+ cell expression level in lung digest at 0.16 g/kg, po measured after 14 days by flow cytometry (reference value: 6.6 +/- 1.86 %); assay type: functional; procedure, shortened: as §1
[18] = test system: Mus musculus; test: Immunomodulatory activity in Pseudomonas aeruginosa M57-15 infected C57BL/6 mouse lung assessed as CD11b-c+ cell expression level in lung digest at 0.16 g/kg, po measured after 3 days by flow cytometry (reference value: 19.71 +/- 3.89 %); assay type: functional; procedure, shortened: as §1
[19] = test system: Mus musculus; test: Immunomodulatory activity in Pseudomonas aeruginosa M57-15 infected C57BL/6 mouse lung assessed as CD11b-c+ cell expression level in lung digest at 0.16 g/kg, po measured after 7 days by flow cytometry (reference value: 29.15 +/- 3.98 %); assay type: functional; procedure, shortened: as §1
[20] = test system: Mus musculus; test: Immunomodulatory activity in Pseudomonas aeruginosa M57-15 infected C57BL/6 mouse lung assessed as CD11b-c+ cell expression level in lung digest at 0.16 g/kg, po measured after 14 days by flow cytometry (reference value: 23.93 +/- 4.10 %); assay type: functional; procedure, shortened: as §1
[21] = test system: Mus musculus; test: Immunomodulatory activity in Pseudomonas aeruginosa M57-15 infected C57BL/6 mouse lung assessed as CD11b+c- cell expression level in lung lavage fluid at 0.16 g/kg, po measured after 3 days by flow cytometry (reference value: 1.20 +/- 0.41 %); assay type: functional; procedure, shortened: as §1
[22] = test system: Mus musculus; test: Immunomodulatory activity in Pseudomonas aeruginosa M57-15 infected C57BL/6 mouse lung assessed as CD11b+c- cell expression level in lung lavage fluid at 0.16 g/kg, po measured after 7 days by flow cytometry (reference value: 1.13 +/- 0.30 %); assay type: functional; procedure, shortened: as §1

For `CC[C@H]1OC(=O)[C@H](C)[C@@H](O[C@H]2C[C@@](C)(OC)[C@@H](O)[C@H](C)O2)[C@H](C)[C@@H](O[C@@H]2O[C@H](C)C[C@H](N(C)C)[C@H]2O)[C@](C)(O)C[C@@H](C)CN(C)[C@H](C)[C@@H](O)[C@]1(C)O` [AZITHROMYCIN], the Activity [1] was “Active”, the Activity [2] was “Active” and the Activity [3] was “Active”. The Activity [4] was “inactive”, the Activity [5] was “inactive” and the Activity [6] was “inactive”. The Activity [7] was “Active”, the Activity [8] was “Active” and the Activity [9] was “Active”. For the same compound, the Activity [10] was “Active”, the Activity [11] was “Active” and the Activity [12] was 14.42%. It also gave an Activity [13] of 16.83%, an Activity [14] of 15.55% and an Activity [15] of 7.44%. It also gave an Activity [16] of 17.1%, an Activity [17] of 4.31% and an Activity [18] of 20.92%. For the same compound, the Activity [19] was 20.36%, the Activity [20] was 18.18% and the Activity [21] was 0.42%. The Activity [22] was 13.3%.
